Reference: ChEMBL document CHEMBL3244174, “Synthesis and biological activity of some new furan quaternary salts” (J Med Chem, 1977)

Tests used:
Histoplasma capsulatum = experiment: Antifungal activity against Histoplasma capsulatum RNSH Hi-70 1/2 assessed as growth inhibition by agar dilution method; format: functional
Cryptococcus neoformans = experiment: Antifungal activity against Cryptococcus neoformans 103 assessed as growth inhibition by agar dilution method; format: functional
[1] = system: Agrobacterium tumefaciens; experiment: Antibacterial activity against Agrobacterium tumefaciens NRRL B-36 assessed as growth inhibition after 24 hrs by dilution tube method; format: functional; conditions: NRRL B-36, 24 h
How it was run: (§1)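 Broth tube dilution in Tryptone Soya Broth, duplicate tubes at each concentration. MIC (μg/ml) was the highest dilution preventing visible growth. Nitrofurantoin run under the same conditions.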

Nannizzia gypsea = experiment: Antifungal activity against Microsporum gypseum 153 CSTM assessed as growth inhibition by agar dilution method; format: functional
Enterococcus faecalis = experiment: Antibacterial activity against Streptococcus faecalis ATCC 10541 assessed as growth inhibition after 24 hrs by dilution tube method; format: functional; conditions: ATCC 10541, 24 h; how it was run: as §1
Klebsiella pneumoniae = experiment: Antibacterial activity against Klebsiella pneumoniae ATCC 10031 assessed as growth inhibition after 24 hrs by dilution tube method; format: functional; conditions: ATCC 10031, 24 h; how it was run: as §1
[2] = system: Trichophyton mentagrophytes; experiment: Antifungal activity against Trichophyton mentagrophytes A-280 USPHS assessed as growth inhibition by agar dilution method; format: functional
Salmonella typhi = experiment: Antibacterial activity against Salmonella typhi 115 assessed as growth inhibition after 24 hrs by dilution tube method; format: functional, Salmonella enterica subsp. enterica serovar Typhi; conditions: Salmonella enterica, 115, 24 h
How it was run: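 Dilution tube method in Tryptone Soya Broth; MIC (μg/ml) taken as highest dilution preventing visible growth; duplicates at every concentration; nitrofurantoin reference run under same conditions.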

[3] = system: Mycobacterium tuberculosis; experiment: Antibacterial activity against Mycobacterium tuberculosis H37Rv assessed as growth inhibition by serial dilution method; format: functional
How it was run: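 M. tuberculosis H37Rv maintained on Lowenstein–Jensen medium; tested in Youman's medium by serial dilution.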

Microsporum canis = experiment: Antifungal activity against Microsporum canis VM-200 USPHS assessed as growth inhibition by agar dilution method; format: functional
Pseudomonas aeruginosa = experiment: Antibacterial activity against Pseudomonas aeruginosa ATCC 10145 assessed as growth inhibition after 24 hrs by dilution tube method; format: functional; conditions: ATCC 10145, 24 h; how it was run: as §1
Escherichia coli = experiment: Antibacterial activity against Escherichia coli 114 assessed as growth inhibition after 24 hrs by dilution tube method; format: functional; conditions: Escherichia coli, 114, 24 h; how it was run: as §1
Candida albicans = experiment: Antifungal activity against Candida albicans SKF 2270 assessed as growth inhibition by agar dilution method; format: functional
Trichophyton rubrum = experiment: Antifungal activity against Trichophyton rubrum 252 CSTM assessed as growth inhibition by agar dilution method; format: functional
Staphylococcus aureus = experiment: Antibacterial activity against Staphylococcus aureus ATCC 6538 assessed as growth inhibition after 24 hrs by dilution tube method; format: functional; conditions: ATCC 6538, 24 h; how it was run: as §1

| Structure (SMILES) | MIC (Histoplasma capsulatum) [µg/mL] | MIC (Cryptococcus neoformans) [µg/mL] | MIC [1] [µg/mL] | MIC (Nannizzia gypsea) [µg/mL] | MIC (Enterococcus faecalis) [µg/mL] | MIC (Klebsiella pneumoniae) [µg/mL] | MIC [2] [µg/mL] | MIC (Salmonella typhi) [µg/mL] | MIC [3] [µg/mL] | MIC (Microsporum canis) [µg/mL] | MIC (Pseudomonas aeruginosa) [µg/mL] | MIC (Escherichia coli) [µg/mL] | MIC (Candida albicans) [µg/mL] | MIC (Trichophyton rubrum) [µg/mL] | MIC (Staphylococcus aureus) [µg/mL] |
| --- | --- | --- | --- | --- | --- | --- | --- | --- | --- | --- | --- | --- | --- | --- | --- |
| Cc1cc(OCCCCCC[N+](C)(C)Cc2ccc(Br)o2)c(C(C)C)cc1Cl.Cc1ccc(S(=O)(=O)[O-])cc1 | > 200 | 100 | 100 | 200 | 50 | 25 | 200 | > 200 | 10 | 100 | 10 | > 200 | > 200 | 200 | 50 |
| C[N+](C)(CCCCCOc1c(Br)cc(Br)cc1Br)Cc1ccco1.[Br-] | 50 | 25 | 100 | 100 | 50 | 25 | 100 | > 200 | 25 | 100 | 25 | > 200 | 100 | > 200 | 25 |
| C[N+](C)(CCCCCCCOc1c(Br)cc(Br)cc1Br)Cc1ccc([N+](=O)[O-])o1.[Br-] | > 200 | 5 | 25 | > 200 | 7.5 | 5 | > 200 | > 200 | 10 | > 200 | 3 | > 200 | > 200 | > 200 | 7.5 |
| Cc1ccc(C[N+](C)(C)CCCCCOc2c(Br)cc(Br)cc2Br)o1.[Br-] | 100 | 25 | 25 | > 200 | 25 | 5 | > 200 | 100 | 5 | > 200 | 5 | > 200 | > 200 | > 200 | 7.5 |
| Cc1ccc(C[N+](C)(C)CCOc2c(Br)cc(Br)cc2Br)o1.[Br-] | > 200 | 50 | 100 | > 200 | 50 | 50 | > 200 | > 200 | 25 | > 200 | 25 | > 200 | > 200 | > 200 | 50 |
| C[N+](C)(CCCCCCOc1c(Br)cc(Br)cc1Br)Cc1ccco1.[Br-] | 50 | 25 | 50 | 100 | 25 | 7.5 | 100 | > 200 | 25 | 100 | 5 | > 200 | 50 | 100 | 25 |
| Cc1cc(OCCCCCCC[N+](C)(C)Cc2ccc(Br)o2)c(C(C)C)cc1Cl.[Br-] | > 200 | 25 | 7.5 | > 200 | 7.5 | 7.5 | > 200 | > 200 | 7.5 | > 200 | 3 | > 200 | 50 | > 200 | 10 |
| Cc1cc(OCCCC[N+](C)(C)Cc2ccco2)c(C(C)C)cc1Cl.[Br-] | > 200 | 25 | 25 | > 200 | 25 | 10 | > 200 | > 200 | 10 | > 200 | 7.5 | > 200 | 100 | > 200 | 25 |
| C[N+](C)(CCCOc1c(Br)cc(Br)cc1Br)Cc1ccc([N+](=O)[O-])o1.[Br-] | 200 | 200 | 100 | > 200 | 200 | 25 | > 200 | > 200 | 50 | > 200 | 25 | > 200 | > 200 | > 200 | 50 |
